Measurements pooled from the literature.
Each line is one published result; the experiments were not run side by side.
Organism: Plasmodium falciparum
Effect on: parasite growth

`COC(CNC1=CC2=NCCc3c[nH]c(c32)C1=O)c1c[nH]c2ccccc12` (centres unmarked) has an IC50 of 654 nM (SYBR Green; DD2; blood stage).
`COc1ccccc1C(=O)/C=C/c1cn(Cc2cn(-c3ccnc4cc(Cl)ccc34)nn2)c2ccccc12` has an IC50 of 3500 nM (SYBR Green; drug-resistant strain, blood stage).
For `CCOC(=O)C1=C(C)NC2=C(C(=O)OC(c3ccc(OC)c(OC)c3)C2)C1c1ccccc1C` (mixture of isomers), the EC50 was 40 to 190 nM (SYBR Green; 3D7; blood stage).
With `O=C1c2[nH]cc3c2C(=NCC3)c2c(-c3ccc(O)cc3)c[nH]c21` the IC50 was 4770 nM (SYBR Green; DD2; blood stage).
With `O=C(/C=C/c1cn(Cc2cn(-c3ccnc4cc(Cl)ccc34)nn2)c2ccccc12)c1ccccc1Cl` the inhibition was 42.4% (SYBR Green; 3D7; 5 µM, blood stage).
For `O=C1C(NCCc2c[nH]c3ccccc23)=CC2=NCCc3c[nH]c1c32`, the IC50 was 716 nM (SYBR Green; W2; blood stage).
`COCC(=O)N1CCC[C@H](C(=O)NCc2nc(-c3cccnc3)cs2)C1` gave an EC50 of 92 nM (SYBR Green; DD2; 72 h, blood stage).
For `O=C(/C=C/c1cn(Cc2cn(-c3ccnc4cc(Cl)ccc34)nn2)c2ccccc12)c1ccccc1Br`, the inhibition was 47.4% (SYBR Green; 3D7; 10 µM, blood stage).
`Cc1cc(Nc2ccc(S(F)(F)(F)(F)F)cc2)n2nc(C(C)(F)F)nc2n1` gave an EC50 of 8.4 nM (3D7; blood stage).
`CCOCC(=O)N1CCC[C@H](C(=O)NCc2nc(-c3ccc(C#N)cc3)cs2)C1` gave an EC50 of 5.8 nM (SYBR Green; DD2; 72 h, blood stage).
With `O=C(/C=C/c1cn(Cc2cn(-c3ccnc4cc(Cl)ccc34)nn2)c2ccccc12)c1ccccc1[N+](=O)[O-]` the inhibition was -5.03% (SYBR Green; 3D7; 5 µM, blood stage).
`COCC(=O)N1CCC[C@@H](C(=O)NCc2nc(-c3ccccc3)cs2)C1` has an EC50 of 7000 nM (SYBR Green; DD2; 72 h, blood stage).
`COC1=CC2=[N+](C)CCc3c[nH]c(c32)C1=O` gave an IC50 of 1520 nM (SYBR Green; W2; blood stage).
For `COCC(=O)N1CCC[C@H](C(=O)NCc2nc(-c3ccc(OC)cc3)cs2)C1`, the EC50 was 20 nM (SYBR Green; DD2; 72 h, blood stage).
For `Cn1cc2c3c1C(=O)C(NCCc1ccc(O)cc1)=CC3=NCC2`, the IC50 was 2380 nM (SYBR Green; DD2; blood stage).
`CCOCC(=O)N1CCC[C@H](C(=O)NCc2nc(-c3ccccc3)cs2)C1` gave an EC50 of 24 nM (SYBR Green; DD2; 72 h, blood stage).
`O=C(/C=C/c1cn(Cc2cn(-c3ccnc4cc(Cl)ccc34)nn2)c2ccccc12)c1cccc([N+](=O)[O-])c1` gave an inhibition of 4.82% (SYBR Green; 3D7; 5 µM, blood stage).
The IC50 of `NC1=CC2=NCCc3c[nH]c(c32)C1=O` is reported as 478 nM (SYBR Green; DD2; blood stage).
The inhibition of `O=C(/C=C/c1cn(Cc2cn(-c3ccnc4cc(Cl)ccc34)nn2)c2ccccc12)c1ccc(Br)cc1` is reported as 37.4% (SYBR Green; 3D7; 10 µM, blood stage).
For `CCN(CC)CCCC(C)Nc1ccnc2cc(Cl)ccc12` (centres unmarked), the IC50 was 6.57 nM (SYBR Green; D6; 72 h, blood stage).
